Experimental data from ChEMBL document CHEMBL1125742, “(2S)-1-(arylacetyl)-2-(aminomethyl)piperidine derivatives: novel, highly selective kappa opioid analgesics” (J Med Chem, 1991).

How the values were obtained:
Mus musculus [1] = assay: Antinociceptive activity in mouse tail flick test following s.c. administration.; type: functional
Procedure, shortened: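 Mouse tail flick test, D'Amour and Smith procedure as modified by Ling et al., with compound given subcutaneously. ED50 in mg/kg with 95% confidence limits, derived by Finney probit analysis.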

Mu-type opioid receptor [2] = target: T1, Mu-type opioid receptor (Cavia porcellus, UniProt P97266); assay: Compound was evaluated for its binding affinity against Opioid receptor mu 1 subtype in guinea pig brain (minus cerebellum) using [3H]-DAGO as radioligand.; type: tissue-based
T1 sequence (P97266 whole entry): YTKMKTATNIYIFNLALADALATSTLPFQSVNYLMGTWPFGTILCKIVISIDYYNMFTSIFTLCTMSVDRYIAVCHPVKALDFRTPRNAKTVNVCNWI
Procedure, shortened: (§1)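 μ sites in fresh guinea pig brain homogenate (minus cerebellum) were labelled with [3H]DAGO for 40 min at 25 °C. Samples were filtered on GF/C, washed with ice-cold Tris buffer, and bound radioactivity counted. Nonspecific binding was set with 10^-6 M naloxone. Ki by Cheng–Prusoff, as the mean of triplicate curves (n = 3 experiments).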

[3] = target: T2, Kappa-type opioid receptor (Cavia porcellus, UniProt P41144); assay: Compound was evaluated for its binding affinity against Opioid receptor kappa 1 subtype in guinea pig brain (minus cerebellum). using [3H]U-69593 as radioligand.; type: tissue-based
T2 sequence (P41144 whole entry): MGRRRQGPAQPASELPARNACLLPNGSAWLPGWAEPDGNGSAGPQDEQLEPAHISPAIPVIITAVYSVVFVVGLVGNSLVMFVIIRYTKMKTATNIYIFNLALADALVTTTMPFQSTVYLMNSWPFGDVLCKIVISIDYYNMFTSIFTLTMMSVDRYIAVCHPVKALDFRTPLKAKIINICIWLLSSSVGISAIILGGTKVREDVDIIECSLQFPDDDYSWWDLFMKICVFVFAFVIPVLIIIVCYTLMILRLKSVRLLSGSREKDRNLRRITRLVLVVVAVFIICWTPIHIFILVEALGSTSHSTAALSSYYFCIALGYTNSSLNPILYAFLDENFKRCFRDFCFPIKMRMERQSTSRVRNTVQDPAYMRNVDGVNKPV
Procedure, shortened: (§2)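 Fresh guinea pig brain homogenate (cerebellum removed) incubated with κ-selective [3H]U-69593 and competitor for 50 min at 25 °C. Samples were filtered on GF/C, washed and counted by liquid scintillation. Nonspecific binding was set with 10^-6 M naloxone. Ki from Cheng–Prusoff, as the mean of triplicate concentration–response curves (n = 3 experiments).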

[4] = target: T2, Kappa-type opioid receptor; assay: Displacement of [3H]U-69593 from kappa opioid receptors in guine pig brain (minus cerebellum).; type: tissue-based
Mu-type opioid receptor [5] = target: T1, Mu-type opioid receptor; assay: Displacement of [3H]DAGO from mu opioid receptors in guinea pig brain (minus cerebellum).; type: tissue-based; procedure, shortened: as §1
Mus musculus [6] = assay: Compound was evaluated for its antinociceptive activity in the mouse tail flick (MTF) test following subcutaneous administration of 10 mg/kg; type: functional
Procedure, shortened: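 Mouse tail flick test, D'Amour and Smith procedure as modified by Ling et al. A single 10 mg/kg subcutaneous dose was given and the result recorded as % protection.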

[7] = target: T2, Kappa-type opioid receptor; assay: Compound was evaluated for its binding affinity against Opioid receptor kappa 1 subtype in guinea pig brain (minus cerebellum) using [3H]U-69593 as radioligand.; type: tissue-based; procedure, shortened: as §2
Mus musculus [8] = assay: Compound was evaluated for its antinociceptive activity in the mouse tail flick (MTF) test following peroral administration; type: functional; settings: po
Procedure, shortened: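 Mouse tail flick test, D'Amour and Smith procedure as modified by Ling et al., with oral (po) dosing. ED50 in mg/kg with 95% confidence limits, derived by Finney probit analysis.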

Mu-type opioid receptor [9] = target: T1, Mu-type opioid receptor; assay: Compound was evaluated for its binding affinity against opioid receptor mu subtype in guinea pig brain (minus cerebellum) using [3H]DAGO as radioligand.; type: tissue-based; procedure, shortened: as §1
[10] = Mus musculus, Tail, sc, read-out: ED50

| SMILES | ED50 (Mus musculus [1]; [10]) | Ki [4] | Ki (Mu-type opioid receptor [5]) | also measured |
| --- | --- | --- | --- | --- |
| O=C(Cc1ccc(Cl)c(Cl)c1)N1CCCCC1CN1CCCC1 (configuration not stated) | 0.09 mg/kg |  |  | Ki (Mu-type opioid receptor [2]): 1860 nM; Ki [3]: 0.53 nM |
| O=C(Cc1cccc(C(F)(F)F)c1)N1CCCCC1CN1CCCC1 (configuration not stated) | 0.38 mg/kg | 1.07 nM | > 10000 nM |  |
| O=C(Cc1ccc(Cl)cc1)N1CCCCC1CN1CCCC1 (configuration not stated) | 0.84 mg/kg | 1.68 nM | 5910 nM |  |
| O=C(Cc1ccc(F)cc1)N1CCCCC1CN1CCCC1 (configuration not stated) | 9.22 mg/kg | 15.4 nM | > 10000 nM |  |
| O=C(Cc1ccc(O)cc1)N1CCCCC1CN1CCCC1 (configuration not stated) |  | 194 nM | > 10000 nM | Protection (Mus musculus [6]): 0% |
| O=C(Cc1ccc(Br)cc1)N1CCCCC1CN1CCCC1 (configuration not stated) | 0.46 mg/kg | 0.84 nM | 2980 nM |  |
| O=C(Cc1cccc([N+](=O)[O-])c1)N1CCCCC1CN1CCCC1 (configuration not stated) | 0.86 mg/kg |  |  |  |
| O=C(Cc1ccc(C2CCCCC2)cc1)N1CCCCC1CN1CCCC1 (configuration not stated) |  | 827 nM | 974 nM | Protection (Mus musculus [6]): 0% |
| O=C(Cc1ccc(Cl)c(Cl)c1)N1CCCCC1CN1CCCCC1 (configuration not stated) | 0.19 mg/kg |  |  | Ki (Mu-type opioid receptor [2]): 4810 nM; Ki [7]: 0.48 nM |
| CN(C)C[C@@H]1CCCCN1C(=O)Cc1ccc(Cl)c(Cl)c1 | 0.87 mg/kg | 0.7 nM | 2160 nM |  |
| O=C(Cc1ccc(Cl)c(Cl)c1)N1CCCC[C@@H]1CN1CCCC1 | 17.5 mg/kg | 15.4 nM | 7110 nM |  |
| CC(C)(C)c1ccc(CC(=O)N2CCCCC2CN2CCCC2)cc1 (configuration not stated) | 1 mg/kg |  |  |  |
| Cc1ccc(CC(=O)N2CCCCC2CN2CCCC2)cc1 (configuration not stated) | 3.88 mg/kg | 3.84 nM | > 10000 nM |  |
| CN(C)CC1CCCCN1C(=O)Cc1ccc(Cl)c(Cl)c1 (configuration not stated) | 0.92 mg/kg |  |  | Ki (Mu-type opioid receptor [2]): 3050 nM; Ki [7]: 1.36 nM |
| O=C(Cc1ccc([N+](=O)[O-])cc1)N1CCCCC1CN1CCCC1 (configuration not stated) | 0.49 mg/kg |  |  |  |
| CCN(CC)CC1CCCCN1C(=O)Cc1ccc(Cl)c(Cl)c1 (configuration not stated) | 0.77 mg/kg | 1.28 nM | 5000 nM |  |
| Cc1ccc(CC(=O)N2CCCCC2CN2CCCC2)cc1C (configuration not stated) | 2.89 mg/kg | 1.83 nM | 5310 nM |  |
| O=C(Cc1ccccc1C(F)(F)F)N1CCCCC1CN1CCCC1 (configuration not stated) |  | 8.54 nM | > 10000 nM | Protection (Mus musculus [6]): 60% |
| O=C(Cc1ccc(Cl)c(Cl)c1)N1CCCC[C@H]1CN1CCCC1 | 0.05 mg/kg | 0.24 nM | 1560 nM | ED50 (Mus musculus [8]): 0.89 mg/kg |
| O=C(Cc1ccc(C(F)(F)F)cc1)N1CCCCC1CN1CCCC1 (stereo in doubt; 20) |  | 0.78 nM | 3520 nM | ED50 (Mus musculus [1]): 0.2 mg/kg |
| O=C(Cc1ccc(C(F)(F)F)cc1)N1CCCCC1CN1CCCC1 (stereo in doubt; 21) | 0.11 mg/kg | 0.57 nM | 2340 nM | ED50 (Mus musculus [8]): 1.17 mg/kg |
| CC(C1CCCCN1C(=O)Cc1ccc(Cl)c(Cl)c1)N(C)C (stereo in doubt; 37) | 0.38 mg/kg | 0.6 nM | 762 nM |  |
| CC(C1CCCCN1C(=O)Cc1ccc(Cl)c(Cl)c1)N(C)C (stereo in doubt; 38) |  | 1000 nM |  | Protection (Mus musculus [6]): 0%; Ki (Mu-type opioid receptor [9]): > 10000 nM |
| CN1CCCC1C1CCCCN1C(=O)Cc1ccc(Cl)c(Cl)c1 (stereo in doubt; 41) | 0.4 mg/kg | 0.33 nM | 464 nM |  |
| CN1CCCC1C1CCCCN1C(=O)Cc1ccc(Cl)c(Cl)c1 (stereo in doubt; 42) |  | 11.7 nM | 864 nM | Protection (Mus musculus [6]): 40% |
| CN1CC[C@]23c4c5ccc(O)c4O[C@H]2[C@@H](O)C=C[C@H]3[C@H]1C5 [MORPHINE] | 2.8 mg/kg |  |  |  |
